The values below come from ChEMBL document CHEMBL2046322, “Discovery of 1,3-Diaminobenzenes as Selective Inhibitors of Platelet Activation at the PAR1 Receptor” (ACS Med Chem Lett, 2012).

In brackets after ≈: the same amount, converted by molar mass. Activity calls are given as the source filed them. No cut-off for these calls is given here.

In data set [1] the target is T1, Proteinase-activated receptor 1 (Homo sapiens, UniProt P25116).
T1 sequence (P25116 whole entry): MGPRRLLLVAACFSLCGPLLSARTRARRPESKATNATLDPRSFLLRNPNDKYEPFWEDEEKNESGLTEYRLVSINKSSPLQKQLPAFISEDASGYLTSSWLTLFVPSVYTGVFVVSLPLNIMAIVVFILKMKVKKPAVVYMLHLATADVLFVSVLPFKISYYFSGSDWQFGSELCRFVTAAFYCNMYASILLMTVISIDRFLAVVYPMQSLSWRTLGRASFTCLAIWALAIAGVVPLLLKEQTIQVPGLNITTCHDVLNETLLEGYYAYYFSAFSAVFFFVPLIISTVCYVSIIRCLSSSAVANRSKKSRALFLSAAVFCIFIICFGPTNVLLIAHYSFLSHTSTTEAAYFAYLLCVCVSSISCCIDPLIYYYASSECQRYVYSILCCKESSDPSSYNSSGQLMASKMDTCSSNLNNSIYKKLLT
Nature of the data set: Inhibition of SFLLRN-NH2-stimulated PAR1-mediated platelet activation in […] assessed as surface expression of P-selectin after 20 mins by flow cytometry. Also noted: species or system Plasma. (In flow cytometry, cells or beads pass a laser one at a time.)

For data set [2], the target named is T2, Proteinase-activated receptor 1 (Homo sapiens) (UniProt P25116).
T2 sequence (whole entry): T1 sequence (P25116 whole entry)
Nature of the data set: Inhibition of SFLLRN-NH2-stimulated PAR1-mediated platelet activation in platelet-rich human plasma assessed as surface expression of P-selectin at 3 uM after 20 mins by flow cytometry. The following applies: Platelets, in the assay text read “gel-filtered human platelets” for “platelet-rich human plasma”. Put shortly: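 Gel-filtered human platelets (0.5–1 × 10⁸/mL) exposed to antagonist at 3 μM, then challenged with 5 μM SFLLRN for 10 min. Platelets stained with PE-conjugated AC1.2 anti-P-selectin antibody for 20 min at 37 °C, diluted in PBS and measured immediately by flow cytometry.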

Data set [3] addresses T2, Proteinase-activated receptor 1 (Homo sapiens). Description: Inhibition of SFLLRN-NH2-stimulated PAR1-mediated platelet activation in […] assessed as surface expression of P-selectin at 10 uM after 20 mins by flow cytometry. It is filed as cell-based.
In data set [4] the test system is Plasma. Nature of the data set: Metabolic stability in human plasma assessed as compound remaining at 5 uM after 5 hrs. The class given is ADME, cell-free. Put shortly: (§1)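 Compound incubated in human or mouse plasma; stability reported as percent remaining after 5 h.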
Data set [5] deals with Plasma. Description: Metabolic stability in mouse plasma assessed as compound remaining at 5 uM after 5 hrs. It is filed as ADME, cell-free. Put shortly:
as §1

The subject of data set [6] is Plasma. Description: Plasma protein binding in human. The class given is ADME, cell-free.
In data set [7] the test system is Plasma. Description: Plasma protein binding in mouse. The class given is ADME, cell-free.
Data set [8] is described as follows: Solubility of the compound in phosphate buffered saline. It is filed as physicochemical. The following applies: buffer.
Data set [9] deals with cGMP-inhibited 3',5'-cyclic phosphodiesterase 3A (Homo sapiens) (UniProt Q14432). Description: Inhibition of PDE3A.
Data set [10] addresses T2, Proteinase-activated receptor 1 (Homo sapiens). The following applies: Plasma, 3 uM.
Data set [11] shares this target. The following applies: Plasma, 3 uM. This is another data set of the same source.
Data set [12] has the same target. To be noted: Plasma, 3 uM. The source holds these as a separate data set.
Data set [13] shares this target. The following applies: Plasma, 3 uM. This is another data set of the same source.
The target is the same in data set [14]. To be noted: 3 uM.
The target is the same in data set [15]. To be noted: 3 uM. This is another data set of the same source.
Data set [16] has the same target. The following applies: 3 uM. The source holds these as a separate data set.
The target is the same in data set [17]. The following applies: 3 uM. The source holds these as a separate data set.
The target is the same in data set [18]. The following applies: 3 uM. The source holds these as a separate data set.

cGMP-inhibited 3',5'-cyclic phosphodiesterase 3A (Homo sapiens), sequence (Q14432 whole entry): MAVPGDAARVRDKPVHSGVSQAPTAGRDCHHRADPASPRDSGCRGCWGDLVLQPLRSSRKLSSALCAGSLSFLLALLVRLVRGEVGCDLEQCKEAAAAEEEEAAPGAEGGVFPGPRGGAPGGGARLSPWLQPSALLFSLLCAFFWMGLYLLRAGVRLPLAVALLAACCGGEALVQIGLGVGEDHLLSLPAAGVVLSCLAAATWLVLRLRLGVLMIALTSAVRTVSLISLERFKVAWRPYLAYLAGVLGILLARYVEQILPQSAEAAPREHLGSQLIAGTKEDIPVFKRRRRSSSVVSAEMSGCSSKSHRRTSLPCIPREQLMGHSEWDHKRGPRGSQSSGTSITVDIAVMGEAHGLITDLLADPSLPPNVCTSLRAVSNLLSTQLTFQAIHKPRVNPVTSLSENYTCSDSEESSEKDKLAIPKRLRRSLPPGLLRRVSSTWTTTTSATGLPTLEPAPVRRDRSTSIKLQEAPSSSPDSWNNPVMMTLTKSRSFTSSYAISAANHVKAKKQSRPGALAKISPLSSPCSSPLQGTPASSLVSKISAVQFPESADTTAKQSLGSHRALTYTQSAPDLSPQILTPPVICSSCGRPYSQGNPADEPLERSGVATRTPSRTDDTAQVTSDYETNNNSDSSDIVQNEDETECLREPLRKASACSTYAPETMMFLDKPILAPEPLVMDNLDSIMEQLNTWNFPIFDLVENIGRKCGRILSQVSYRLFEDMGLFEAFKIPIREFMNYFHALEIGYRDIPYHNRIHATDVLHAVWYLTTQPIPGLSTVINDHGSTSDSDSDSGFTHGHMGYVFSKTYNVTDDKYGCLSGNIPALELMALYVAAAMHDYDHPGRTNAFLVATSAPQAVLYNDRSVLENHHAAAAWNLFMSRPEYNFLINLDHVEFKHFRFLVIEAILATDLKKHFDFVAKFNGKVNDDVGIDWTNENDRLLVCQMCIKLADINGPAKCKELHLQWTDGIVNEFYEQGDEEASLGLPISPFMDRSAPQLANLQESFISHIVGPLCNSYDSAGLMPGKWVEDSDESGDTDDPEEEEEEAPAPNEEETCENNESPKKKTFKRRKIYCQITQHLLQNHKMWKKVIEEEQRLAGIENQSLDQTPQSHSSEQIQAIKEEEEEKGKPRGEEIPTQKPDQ

Regarding `CCC(=O)Nc1cccc(NC(=O)c2ccccc2Br)c1`, the IC50 – broadly, the concentration that inhibits the measured activity by half – in [1] was determined as 1680 nM. Moreover, the inhibition (as a rule, the share of the control response that was lost under treatment) in data set [2] stood at 95%.
Take `CCOC(=O)Nc1cccc(NC(=O)c2ccccc2Br)c1`: the IC50 in [1] is 2640 nM. Besides, the inhibition in data set [3] came out at 98%. Moreover, the Stability in data set [4] is recorded as 85%; in data set [5], 56%. Also, the PPB in data set [6] amounted to 95%; in data set [7] it was 87%.
Turning to `CC(C)CC(=O)Nc1cccc(NC(=O)c2ccccc2Br)c1`, the IC50 in [1] worked out at 290 nM. The inhibition in data set [3] is above 99%. In addition, the solubility (commonly the dissolved amount per volume that the medium holds) in data set [8] worked out at 20 µM (≈ 7.51 µg/mL). The Stability in data set [4] is 90%; in data set [5], 65%. Besides, the PPB is 93% in [6] and 87% in data set [7].
With `CCCC(=O)N(C)c1cccc(NC(=O)c2ccccc2Br)c1`, the inhibition in data set [3] is 8%. The Stability in [4] is recorded as 90%; in data set [5], 85%. Moreover, the PPB in data set [6] amounted to 98%; in [7], 85%.
As to `CCCC(=O)Nc1cccc(NC(=O)c2cccc(Oc3ccccc3)c2)c1`, in data set [2], the inhibition was found to be 65%.
For the compound `Cc1ccccc1C(=O)Nc1cccc(NC(=O)CC(C)C)c1`, the IC50 in [1] worked out at 1120 nM. The inhibition in data set [3] was above 99%. For the same compound, the Stability in data set [4] is above 99%; in [5], 69%. Besides, the PPB in data set [6] was determined as 96%; in data set [7], 83%.
In the case of `CCS(=O)(=O)N1CCCc2ccc(NC(=O)c3ccccc3Br)cc21`, the inhibition in data set [3] was 26%. Besides, the Stability in data set [4] was above 99%; in data set [5], 97%. In addition, the PPB came to 98% in data set [6] and 96% in [7].
For `CCCC(=O)Nc1cccc(NC(=O)c2ccccc2Br)c1`, the IC50 in data set [1] came out at 260 nM. Further, in data set [3], the inhibition is above 99%. Moreover, the inhibition entry in data set [9], in [10], in data set [11], in data set [12], in [13] and in data set [16] was “inactive” throughout. Moreover, the inhibition entry in [17] and in [18] was “inactive” in each case. Further, the solubility in [8] was 40 µM (≈ 14.4 µg/mL). Moreover, the figures for the Stability in data set [4] and in data set [5] were 80% and 2%, respectively. Besides, the PPB in data set [6] was found to be 97%. Besides, the inhibition result in data set [14] and in [15] was “Active” throughout.
For `CCCC(=O)Nc1cccc(NC(=O)c2cccc(Cl)c2)c1`, the inhibition in [2] was 80%.
`CN(C(=O)c1ccccc1Br)c1cccc(NC(=O)C2CCCC2)c1`: the inhibition in [3] was below 1%. Further, the Stability in data set [4] is 64%; in data set [5], 40%. Further, the PPB in [6] was 95%; in [7] it was 90%.
Take `CCCCNc1cccc(NC(=O)c2ccccc2Br)c1`: in data set [1], the IC50 amounted to 340 nM. Besides, in [3], the inhibition is above 99%. Besides, the Stability in data set [4] is reported as 99%; in data set [5] it was 97%. In addition, the figures for the PPB in data set [6] and in [7] were 97% and 96%, respectively.
